Rows were chosen to be rich in hits. Some 1% of all compounds tested hit in one or more screens of this group.
PvdQ inh: blocks Pseudomonas aeruginosa PvdQ acylase activity | purified PvdQ acylase, fluorescence plate reader | inhibition, % at 10 µM | 340,000 compounds, 0.063% hits | AID 488965; in the data active means inhibition above about 30%, passing the limit was not always enough;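 further: 0% = vehicle neutral wells and 100% = reference inhibitor wells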
VIM-2 inh: inhibitors of Pseudomonas aeruginosa VIM-2 metallo-beta-lactamase | purified VIM-2, nitrocefin hydrolysis, epi-absorbance fluorescence | inhibition, % at 5.6 µM | 290,000 compounds, 0.89% hits;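 active means inhibition above the mean of all tested compounds plus 3 SD, cutoff set per screening run, cut at about 7.5% in these data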;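 further: red hydrolysis product quenches plate fluorescence so inhibitors raise well fluorescence; 0% = enzyme with DMSO and 100% = DMSO without enzyme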
IMP-1 inh-1: blocks Pseudomonas aeruginosa IMP-1 metallo-beta-lactamase. purified IMP-1, nitrocefin hydrolysis, epi-absorbance fluorescence. inhibition, % at 5.6 µM. 290,000 compounds, 0.45% hits;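 active means inhibition above the mean plus 3 SD of all compounds in the same screening run, cut at about 4.5% in these data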;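 further: 0% = IMP-1 with DMSO and 100% = DMSO wells lacking enzyme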
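System: purified IMP-1 / Input: IMP-1 dispensed at 0.2 nM / Medium: 50 mM HEPES pH 7.1, 50 µM ZnSO4, 0.05% Brij 35 / Timing: 15 min enzyme–compound preincubation, then 25 min nitrocefin reaction, 25 °C / Technique: plate fluorescence quenching by hydrolysis product, ex 480/em 530 nm / Repeats: singlicate testing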
PglD inh: blocks C. jejuni PglD acetyltransferase activity; purified PglD enzyme, DTNB colorimetric CoA detection; inhibition, % at 12.5 µM; 360,000 compounds, 0.098% hits; AID 602405; in the data active means inhibition above about 16%, passing the limit was not always enough
ERp5 inh: ERp5 (human) disulfide isomerase inhibition; ERp5 insulin aggregation, absorbance 650 nm, 90 min; inhibition, % at 9.99 µM; AID 651711; 350,000 compounds, 0.05% hits; Q15084;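 active means mean replicate inhibition above about 25%, with every replicate also reaching it, limit read from the data, passing the limit was not always enough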
PDI turbidity: blocks human protein disulfide isomerase activity; PDI insulin aggregation turbidity, A650, 90 min; inhibition, % at 10 µM; 350,000 compounds, 0.052% hits; AID 588391;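 active means mean inhibition across replicates of 30% or more, whatever share of single replicates reach that level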
IMP-1 inh-2: selectivity counter-screen for VIM-2 inhibitors: IMP-1 metallo-beta-lactamase inhibitors. AID 1856. 1,300 tested, under 10 active. shares compounds with VIM-2 inh. purified IMP-1, nitrocefin hydrolysis, epi-absorbance fluorescence. inhibition, % at 5.6 µM; call rule not given here;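 further: 0% = enzyme with vehicle and 100% = vehicle without enzyme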
VIM-2 FRET ctr: VIM-2 FRET inhibition, artifact counter-screen; shares compounds with VIM-2 inh; purified VIM-2, CCF2 FRET substrate hydrolysis; AID 1857; 1,300 compounds, 23% hits; inhibition, % at 5.6 µM;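 active means inhibition above the mean of all tested compounds plus 3 SD, cut at about 19% in these data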;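 further: 0% = VIM-2 plus DMSO and 100% = no enzyme wells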
TEM-1 inh: blocks E. coli TEM-1 beta-lactamase in VIM-2 selectivity screen; shares compounds with VIM-2 inh; 1,300 compounds, 3% hits; Purified TEM-1, nitrocefin hydrolysis, epi-absorbance fluorescence; AID 1866; inhibition, % at 5.6 µM;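 active means inhibition above that campaign's mean inhibition plus 3 SD, cut at about 0.46% in these data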;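 further: 0% = TEM-1 with DMSO and 100% = TEM-1 with 100 µM potassium clavulanate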
Target sequence (P62593 whole entry, looked up): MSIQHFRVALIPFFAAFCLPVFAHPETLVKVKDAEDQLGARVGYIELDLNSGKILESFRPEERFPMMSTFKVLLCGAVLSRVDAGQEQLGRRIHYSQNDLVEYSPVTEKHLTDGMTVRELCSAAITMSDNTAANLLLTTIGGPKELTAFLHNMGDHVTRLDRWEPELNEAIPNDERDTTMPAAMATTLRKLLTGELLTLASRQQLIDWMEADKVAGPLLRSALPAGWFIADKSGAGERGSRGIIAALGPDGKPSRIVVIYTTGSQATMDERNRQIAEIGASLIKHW
VIM-2 confirm 2: confirmation of P. aeruginosa VIM-2 metallo-beta-lactamase inhibitors | inhibition, % at 5.6 µM | 1,300 compounds, 96% hits | AID 2187 | purified VIM-2, nitrocefin hydrolysis, epi-absorbance | shares compounds with VIM-2 inh;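 active means inhibition of the VIM-2 beta-lactamase enzyme above about 11% from the earlier first-round screen, limit read from the data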;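 further: 0% = VIM-2 with DMSO and 100% = buffer wells without enzyme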
An asterisk follows results filed as active; x = not tested or not shown.

SMILES | PvdQ inh | VIM-2 inh | IMP-1 inh-1 | PglD inh | ERp5 inh | PDI turbidity | IMP-1 inh-2 | VIM-2 FRET ctr | TEM-1 inh | VIM-2 confirm 2
O=[N+]([O-])c1ccc(N2CCN(c3ccccc3)CC2)nc1 | 1 | -1 | 0 | x | 0 | -1 | x | x | x | x
O=C(NC(=S)Nc1ccccc1N1CCCC1)c1ccco1 | 6 | 12* | -2 | 4 | 5 | 3 | -3 | 36* | -7 | 19*
CCCNC(=O)N1C[C@@H](C)[C@@H](OC)CN(C)C(=O)c2ccc(NC(=O)CCC)cc2OC[C@@H]1C | x | x | x | -1 | -2 | x | x | x | x | x
CC(C)NC(=O)N(C)C[C@@H]1OCCCC[C@@H](C)Oc2ccc(NS(=O)(=O)c3ccccc3)cc2C(=O)N([C@@H](C)CO)C[C@@H]1C | x | x | x | -3 | 4 | x | x | x | x | x
CCc1nnc2c(N(C)S(=O)(=O)c3ccc(C)cc3)nc3ccccc3n12 | -16 | 0 | -3 | x | -1 | -8 | x | x | x | x
CN(C)C(=S)Nc1cccc(-c2n[nH]c(=S)o2)c1 | -4 | -2 | -2 | x | -3 | 27 | x | x | x | x
O=C(COc1ccc2c3c(c(=O)oc2c1)CCC3)NCCCN1CCOCC1 | -7 | 24* | 0 | -4 | -6 | 1 | -3 | 3 | -6 | 31*
CN1CCN(C(=O)CSc2ccc(C(F)(F)F)cc2[N+](=O)[O-])CC1 | -8 | 13* | 0 | x | x | -6 | -3 | -2 | -6 | 38*
C[C@H]1CN([C@@H](C)CO)C(=O)Cc2cc(NC(=O)Cc3cn(C)c4ccccc34)ccc2O[C@H]1CN(C)S(=O)(=O)c1ccc(F)cc1 | x | x | x | -1 | 8 | x | x | x | x | x
COc1ccccc1C(=O)Nc1ccc2c(c1)C(=O)N(C)C[C@@H](OC)[C@@H](C)CN[C@H](C)CO2 | x | x | x | 1 | 1 | x | x | x | x | x
CCOC(=O)c1c(-c2ccccc2)oc2ccc(OCC(O)CNCCN(C)C)cc12 (stereo unspecified) | -6 | 25* | 1 | -3 | 0 | 1 | -3 | 20* | -6 | 38*
CC(=O)Nc1ccc(Nc2nc(C)nc3c2oc2ccccc23)cc1 | -1 | 18* | 0 | -1 | x | -5 | -4 | 1 | -7 | 29*
CCCNC(=O)C[C@@H]1C[C@@H]2c3cc(NS(C)(=O)=O)ccc3O[C@@H]2[C@@H](CO)O1 | x | x | x | 2 | x | x | x | x | x | x
CC(Oc1cc2oc(=O)c3c(c2cc1Cl)CCCC3)C(=O)NCCN1CCOCC1 (stereo unspecified) | -8 | 13* | 1 | 0 | 0 | 3 | -4 | -3 | -5 | 15*
C[C@@H]1CCCCO[C@H](CN(C)C(=O)CCCN(C)C)[C@@H](C)CN([C@@H](C)CO)C(=O)c2cc(NC(=O)CCC(F)(F)F)ccc2O1 | x | x | x | 1 | -19 | x | x | x | x | x
C[C@H]1CN([C@@H](C)CO)C(=O)Cc2cc(NS(=O)(=O)c3ccc(F)cc3)ccc2O[C@H]1CN(C)Cc1ccc(C(=O)O)cc1 | x | x | x | 5 | 5 | x | x | x | x | x
O=C1c2cccnc2-c2ncccc21 | -15 | 0 | -3 | -2 | x | 28 | x | x | x | x
CO[C@@H]1CN(C)C(=O)c2cc(NC(=O)NC3CCCCC3)ccc2OC[C@@H](C)N(C)C[C@H]1C | x | x | x | 0 | 6 | x | x | x | x | x
Cc1ccc(S(=O)(=O)Nc2ccc3c(c2)C(=O)N([C@@H](C)CO)C[C@H](C)[C@H](CN(C)Cc2ccccc2)OCCCC[C@@H](C)O3)cc1 | x | x | x | -3 | x | x | x | x | x | x
CCOP(=O)(O)c1ccccc1OCCOCCOc1ccccc1P(=O)(O)OCC | -5 | -2 | -2 | -2 | x | -1 | x | x | x | x
COc1ccccc1-c1n[nH]c(=S)n1Cc1ccco1 | x | 16* | -4 | x | x | x | -3 | 47* | -7 | 29*
CCc1cc(=O)oc2cc(C)cc(OCC(=O)NCc3ccncc3)c12 | -4 | 20* | -1 | 6 | -7 | -2 | -2 | -3 | -6 | 30*
CCCn1c(=O)c2sccc2n2c(CCCC(=O)NCc3cccnc3)nnc12 | -15 | 4 | 0 | -2 | 2 | -11 | x | x | x | x
Cc1nnc2c(NC3CCCC3)nc3ccccc3n12 | -3 | 12* | -2 | x | 0 | -4 | -3 | -4 | -5 | 23*
Cc1cc(-c2ccco2)n2c(nc3ccccc32)c1C#N | -6 | 18* | -2 | 0 | x | -6 | -3 | 32* | -4 | 43*
SMILES | PvdQ inh | VIM-2 inh | IMP-1 inh-1 | PglD inh | ERp5 inh | PDI turbidity | IMP-1 inh-2 | VIM-2 FRET ctr | TEM-1 inh | VIM-2 confirm 2
COc1ccc(C2=Nn3c(nnc3-c3ccccc3OC)SC2)cc1OC | 5 | 14* | -1 | 5 | x | 2 | -3 | 2 | -6 | 27*
COC(=O)c1c(NC(=O)c2ccco2)sc2c1CCN(C(C)=O)C2 | 7 | 21* | -1 | -5 | -24 | -2 | -3 | -5 | -6 | 30*
Cc1cccn2c(=O)c3cc(C(=O)NCCN4CCOCC4)n(C)c3nc12 | -17 | 19* | -1 | 7 | 4 | 2 | -3 | -2 | -8 | 28*
C[C@H]1CN([C@@H](C)CO)S(=O)(=O)c2ccc(-c3ccccc3F)cc2O[C@H]1CN(C)Cc1cncnc1 | x | x | x | 2 | 3 | x | x | x | x | x
Cc1cc(NCCCCO)n2c(nc3ccccc32)c1C#N | 7 | 19* | -2 | -1 | -2 | -3 | -3 | -10 | -7 | 40*
CCOC(=O)c1cnc(-n2nc(C)cc2C)nc1NC1CCCCC1 | 13 | 14* | -5 | 5 | x | -7 | -6 | -28 | -7 | 28*

Screening data: PubChem, several laboratories
